Results on one molecule are retold here after publication PMC11780632 (Bioinformatics and Biology Insights, 2025).

Converted amounts (≈) assume the structure as drawn.

For assay [1], the system named is S. aureus ATCC 25923. Kind of assay: Radial diffusion assay. The assay is classed as cell-based, Staphylococcus aureus. The note with it: RDA, Mueller-Hinton agar, 1 × 10^6 CFU/mL, 24 hours at 37°C, done 3 times.
The test system of a further assay is E. coli ATCC 25922. Briefly: MIC and MBC, micro-broth dilution. The note with it: Escherichia coli, ATCC25922, 24 h. It counts as cell-based. The gist of the method:
(§1)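 Strains were grown aerobically for 24 h at 37°C. Two-fold serial dilutions of test peptide were made in 96-well plates, and an equal volume of bacterial suspension at 1 × 10⁶ CFU/mL was added. Plates were incubated for 24 h at 37°C, with gentamicin as control. MIC was taken as the lowest concentration preventing growth.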

A further assay concerns A. baumannii ATCC 19606. Briefly: MIC and MBC, micro-broth dilution. It counts as cell-based. The following applies: Acinetobacter baumannii, ATCC19606, 24 h. The gist of the method: as §1
For a further assay, the system named is P. aeruginosa ATCC 27853. Briefly: MIC and MBC, micro-broth dilution. It counts as cell-based. The note with it: Pseudomonas aeruginosa, ATCC27853, 24 h. The gist of the method: as §1
Assay [2] relates to S. aureus ATCC 25923. Briefly: MIC and MBC, micro-broth dilution. The assay is classed as cell-based. The note with it: Staphylococcus aureus, ATCC25923, 24 h. The essentials:
as §1

On to `CNC(C)C1CCC(N)C(OC2C(N)CC(N)C(OC3OCC(C)(O)C(NC)C3O)C2O)O1` (centres unmarked) [Gentamicin, gentamicin], for which the “diameter of the inhibition zone” value in the assay on S. aureus ATCC 25923 [1] is on record as 26 mm. The MIC with E. coli ATCC 25922 was 1000 µM (≈ 478 µg/mL); in the assay with A. baumannii ATCC 19606, 8000 µM (≈ 3820 µg/mL); in the assay with P. aeruginosa ATCC 27853, 4000 µM (≈ 1910 µg/mL); in the assay on S. aureus ATCC 25923 [2] it was 2000 µM (≈ 955 µg/mL).
